Laboratory results from ChEMBL document CHEMBL1122745, “In the search for new anticancer drugs. 9. Synthesis and anticancer activity of spin-labeled analogues of N,N:N',N':N",N"-Tri-1,2-ethanediylphosphoric triamide and N,N:N',N':N",N"-tri-1,2-ethanediylphosphorothioic triamide” (1984).
Where “and” joins values, the source holds several entries; their conditions need not be identical. Identical values can stand only once.

Columns and labels:
Mus musculus [1] = test: In vivo evaluation of percent increase in life span (ILS) against P388 lymphocytic leukemia in infected CD2F1 male mice and at 15 dose mg/kg; format: functional
Method in brief: (§1)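 P388 lymphocytic leukemia (10⁶ cells) transplanted into male CD2F1 (CDF1) mice, with intraperitoneal treatment once daily for 9 days following the day of transplantation. Groups of 6. Survival days of treated (T) and control (C) mice were compared, and %ILS was calculated as [(T−C)/C]100.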

Mus musculus [2] = test: (§2) In vivo evaluation of 30 day survival against P388 lymphocytic leukemia in CD2F1 male mice at dose 15 mg/kg; out of 6 mice; format: functional
Method in brief: (§3)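 CD2F1 (CDF1) male mice transplanted with 10⁶ P388 lymphocytic leukemia cells, then dosed intraperitoneally once daily for 9 days starting after the day of transplantation. Groups of 6 mice. Read-out is the number of mice alive at 30 days over the total per group.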

Mus musculus [3] = test: In vivo evaluation of 30 day survival against P388 lymphocytic leukemia in CD2F1 male mice at dose 10 mg/kg; out of 6 mice; format: functional; method in brief: as §3
Mus musculus [4] = test: In vivo evaluation of percent increase in life span (ILS) against P388 lymphocytic leukemia in infected CD2F1 male mice and at 10 dose mg/kg; format: functional; method in brief: as §1
Mus musculus [5] = test: (§4) In vivo evaluation of 30 day survival against P388 lymphocytic leukemia in CD2F1 male mice at dose 40 mg/kg; out of 6 mice; format: functional, organism-based; set-up: dose 40 mg/kg; method in brief: as §3
Mus musculus [6] = test: In vivo evaluation of percent increase in life span (ILS) against P388 lymphocytic leukemia in infected CD2F1 male mice and at 160 dose mg/kg; format: functional; method in brief: as §1
Mus musculus [7] = test: (§5) In vivo evaluation of 30 day survival against P388 lymphocytic leukemia in CD2F1 male mice at dose 80 mg/kg; out of 6 mice; format: functional, organism-based; set-up: dose 80 mg/kg; method in brief: as §3
Mus musculus [8] = test: (§6) In vivo evaluation of 30 day survival against P388 lymphocytic leukemia in CD2F1 male mice at dose 20 mg/kg; out of 6 mice; format: functional; method in brief: as §3
Mus musculus [9] = test: (§7) In vivo evaluation of 30 day survival against P388 lymphocytic leukemia in CD2F1 male mice at dose 160 mg/kg; out of 6 mice; format: functional, organism-based; set-up: dose 160 mg/kg; method in brief: as §3
Mus musculus [10] = test: In vivo evaluation of percent increase in life span (ILS) against P388 lymphocytic leukemia in infected CD2F1 male mice and at 40 dose mg/kg; format: functional; method in brief: as §1
Mus musculus [11] = test: (§8) In vivo evaluation of percent increase in life span (ILS) against P388 lymphocytic leukemia in infected CD2F1 male mice and at 80 dose mg/kg; format: functional, organism-based; method in brief: as §1
Mus musculus [12] = test: as §2; format: functional; method in brief: as §3; remark: listed apart in the source
Mus musculus [13] = test: as §4; format: functional; method in brief: as §3
Mus musculus [14] = test: In vivo evaluation of 30 day survival against P388 lymphocytic leukemia in CD2F1 male mice at dose 30 mg/kg; out of 6 mice; format: functional; method in brief: as §3
Mus musculus [15] = test: In vivo evaluation of percent increase in life span (ILS) against P388 lymphocytic leukemia in infected CD2F1 male mice and at 30 dose mg/kg; format: functional; method in brief: as §1
Mus musculus [16] = test: In vivo evaluation of 30 day survival against P388 lymphocytic leukemia in CD2F1 male mice at dose mg/kg; out of 6 mice; format: functional; method in brief: as §3
Mus musculus [17] = test: In vivo evaluation of percent increase in life span (ILS) against P388 lymphocytic leukemia in infected CD2F1 male mice and at 6 dose mg/kg; format: functional; method in brief: as §1
Mus musculus [18] = test: In vivo evaluation of percent increase in life span (ILS) against P388 lymphocytic leukemia in infected CD2F1 male mice and at 3 dose mg/kg; format: functional; method in brief: as §1
Mus musculus [19] = test: as §6; format: functional; method in brief: as §3; remark: listed apart in the source
Mus musculus [20] = test: In vivo evaluation of 30 day survival against P388 lymphocytic leukemia in CD2F1 male mice at dose 25 mg/kg; out of 6 mice; format: functional; method in brief: as §3
Mus musculus [21] = test: In vivo evaluation of percent increase in life span (ILS) against P388 lymphocytic leukemia in infected CD2F1 male mice and at 25 dose mg/kg; format: functional; method in brief: as §1
Mus musculus [22] = test: In vivo evaluation of percent increase in life span (ILS) against P388 lymphocytic leukemia in infected CD2F1 male mice and at 20 dose mg/kg; format: functional; method in brief: as §1
Mus musculus [23] = test: as §6; format: functional, organism-based; set-up: dose 20 mg/kg; method in brief: as §3
Mus musculus [24] = test: In vivo evaluation of 30 day survival against P388 lymphocytic leukemia in CD2F1 male mice at dose 7.5 mg/kg; out of 6 mice; format: functional; method in brief: as §3
Mus musculus [25] = test: as §5; format: functional; method in brief: as §3
Mus musculus [26] = test: as §8; format: functional; method in brief: as §1
Mus musculus [27] = test: as §7; format: functional; method in brief: as §3
Mus musculus [28] = test: In vivo evaluation of percent increase in life span (ILS) against P388 lymphocytic leukemia in infected CD2F1 male mice and at dose mg/kg; format: functional; method in brief: as §1
Mus musculus [29] = test: In vivo evaluation of percent increase in life span (ILS) against P388 lymphocytic leukemia in infected CD2F1 male mice and at 12 dose mg/kg; format: functional; method in brief: as §1
Mus musculus [30] = test: In vivo evaluation of 30 day survival against P388 lymphocytic leukemia in CD2F1 male mice at dose 6 mg/kg; out of 6 mice; format: functional; method in brief: as §3
Mus musculus [31] = test: In vivo evaluation of 30 day survival against P388 lymphocytic leukemia in CD2F1 male mice at dose 12 mg/kg; out of 6 mice; format: functional; method in brief: as §3
Mus musculus [32] = test: In vivo evaluation of percent increase in life span (ILS) against P388 lymphocytic leukemia in infected CD2F1 male mice and at dose; format: functional; method in brief: as §1

Compound: CC1(C)CC(NP(=S)(N2CC2)N2CC2)CC(C)(C)N1O
- ILS (Mus musculus [1]): 34%
- 30 day survival / total (Mus musculus [2]): 0
- 30 day survival / total (Mus musculus [3]): 0
- ILS (Mus musculus [4]): 25%

Compound: CC1(C)CC(OP(=S)(NCCCl)NCCCl)CC(C)(C)N1[O]
- 30 day survival / total (Mus musculus [5]): 0
- ILS (Mus musculus [6]): 44%
- 30 day survival / total (Mus musculus [7]): 0
- 30 day survival / total (Mus musculus [8]): 0
- 30 day survival / total (Mus musculus [9]): 0
- ILS (Mus musculus [10]): 17% and 13%
- ILS (Mus musculus [11]): 30%

Compound: CC1(C)CC(OP(=O)(N2CC2)N2CC2)CC(C)(C)N1[O]
- ILS (Mus musculus [1]): 5%
- 30 day survival / total (Mus musculus [3]): 0
- ILS (Mus musculus [4]): 29%
- 30 day survival / total (Mus musculus [12]): 0

Compound: CC1(C)CC(NP(=S)(N2CC2)N2CC2)CC(C)(C)N1
- 30 day survival / total (Mus musculus [13]): 0
- 30 day survival / total (Mus musculus [14]): 0
- ILS (Mus musculus [15]): 41%
- ILS (Mus musculus [10]): 88%

Compound: S=P(N1CC1)(N1CC1)N1CC1 [THIOTEPA]
- 30 day survival / total (Mus musculus [16]): 0
- ILS (Mus musculus [17]): 141%
- ILS (Mus musculus [18]): 83%

Compound: CC1(C)CC(NP(=S)(N2CC2)N2CC2)CC(C)(C)N1[O]
- 30 day survival / total (Mus musculus [19]): 0
- 30 day survival / total (Mus musculus [20]): 0
- ILS (Mus musculus [21]): 96%
- ILS (Mus musculus [22]): 52%
- 30 day survival / total (Mus musculus [3]): 0
- ILS (Mus musculus [4]): 34%

Compound: CC1(C)CC(OC(=O)NP(=O)(N2CC2)N2CC2)CC(C)(C)N1[O]
- ILS (Mus musculus [1]): 42%
- ILS (Mus musculus [15]): 81%

Compound: CN(C1CC(C)(C)N([O])C(C)(C)C1)P(=S)(NCCCl)N1CC1 (centres undefined)
- ILS (Mus musculus [1]): 20%
- ILS (Mus musculus [4]): 13%
- 30 day survival / total (Mus musculus [12]): 0
- 30 day survival / total (Mus musculus [23]): 0

Compound: CC1(C)CC(OP(=S)(N2CC2)N2CC2)CC(C)(C)N1O
- 30 day survival / total (Mus musculus [19]): 0
- 30 day survival / total (Mus musculus [24]): 0
- 30 day survival / total (Mus musculus [2]): 0

Compound: CN(C1CC(C)(C)N(O)C(C)(C)C1)P(=S)(N1CC1)N1CC1
- 30 day survival / total (Mus musculus [19]): 0
- 30 day survival / total (Mus musculus [2]): 0
- ILS (Mus musculus [22]): 4%

Compound: CC1(C)CC(OP(=S)(NCCCl)NCCCl)CC(C)(C)N1O
- 30 day survival / total (Mus musculus [25]): 0
- ILS (Mus musculus [6]): 33%
- ILS (Mus musculus [26]): 15%
- 30 day survival / total (Mus musculus [27]): 0

Compound: CN(C1CC(C)(C)N([O])C(C)(C)C1)P(=S)(N1CC1)N1CC1
- ILS (Mus musculus [28]): 27% and 16%
- 30 day survival / total (Mus musculus [8]): 0
- 30 day survival / total (Mus musculus [12]): 0

Compound: CC1(C)CC(OP(=S)(N2CC2)N2CC2)CC(C)(C)N1[O]
- ILS (Mus musculus [29]): 103%
- ILS (Mus musculus [1]): -8%
- 30 day survival / total (Mus musculus [30]): 0
- ILS (Mus musculus [17]): 45%
- 30 day survival / total (Mus musculus [2]): 0
- 30 day survival / total (Mus musculus [31]): 1

Compound: CC1(C)CC(OP(=O)(N2CC2)N2CC2)CC(C)(C)N1O
- 30 day survival / total (Mus musculus [2]): 0
- 30 day survival / total (Mus musculus [3]): 0
- ILS (Mus musculus [32]): -2% and 23%

Compound: CC1(C)CC(OC(=O)NP(=O)(N2CC2)N2CC2)CC(C)(C)N1O
- 30 day survival / total (Mus musculus [14]): 0
- ILS (Mus musculus [1]): 25%
- ILS (Mus musculus [15]): 48%
- 30 day survival / total (Mus musculus [2]): 0

Compound: CN(C1CC(C)(C)NC(C)(C)C1)P(=S)(N1CC1)N1CC1
- ILS (Mus musculus [1]): 33%
- 30 day survival / total (Mus musculus [2]): 0
- 30 day survival / total (Mus musculus [3]): 0
- ILS (Mus musculus [4]): 20%
